Measurements reported in ChEMBL document CHEMBL5260844, “Optimization of PDE3A Modulators for SLFN12-Dependent Cancer Cell Killing” (ACS Med Chem Lett, 2019).
In brackets after ≈: the same amount, converted by molar mass. Counter-ions that a name gives are not always drawn. Activity calls are given as the source filed them. The calls are words filed in the database; no cut-off is given here.

Key:
[1] = biological target: cGMP-inhibited 3',5'-cyclic phosphodiesterase 3A (Homo sapiens, UniProt Q14432); assay: Inhibition of human N-terminal His-GST-tagged recombinant PDE3A (669-end residues) using fluorescent labelled cAMP as substrate
Chain of cGMP-inhibited 3',5'-cyclic phosphodiesterase 3A (Q14432 whole entry): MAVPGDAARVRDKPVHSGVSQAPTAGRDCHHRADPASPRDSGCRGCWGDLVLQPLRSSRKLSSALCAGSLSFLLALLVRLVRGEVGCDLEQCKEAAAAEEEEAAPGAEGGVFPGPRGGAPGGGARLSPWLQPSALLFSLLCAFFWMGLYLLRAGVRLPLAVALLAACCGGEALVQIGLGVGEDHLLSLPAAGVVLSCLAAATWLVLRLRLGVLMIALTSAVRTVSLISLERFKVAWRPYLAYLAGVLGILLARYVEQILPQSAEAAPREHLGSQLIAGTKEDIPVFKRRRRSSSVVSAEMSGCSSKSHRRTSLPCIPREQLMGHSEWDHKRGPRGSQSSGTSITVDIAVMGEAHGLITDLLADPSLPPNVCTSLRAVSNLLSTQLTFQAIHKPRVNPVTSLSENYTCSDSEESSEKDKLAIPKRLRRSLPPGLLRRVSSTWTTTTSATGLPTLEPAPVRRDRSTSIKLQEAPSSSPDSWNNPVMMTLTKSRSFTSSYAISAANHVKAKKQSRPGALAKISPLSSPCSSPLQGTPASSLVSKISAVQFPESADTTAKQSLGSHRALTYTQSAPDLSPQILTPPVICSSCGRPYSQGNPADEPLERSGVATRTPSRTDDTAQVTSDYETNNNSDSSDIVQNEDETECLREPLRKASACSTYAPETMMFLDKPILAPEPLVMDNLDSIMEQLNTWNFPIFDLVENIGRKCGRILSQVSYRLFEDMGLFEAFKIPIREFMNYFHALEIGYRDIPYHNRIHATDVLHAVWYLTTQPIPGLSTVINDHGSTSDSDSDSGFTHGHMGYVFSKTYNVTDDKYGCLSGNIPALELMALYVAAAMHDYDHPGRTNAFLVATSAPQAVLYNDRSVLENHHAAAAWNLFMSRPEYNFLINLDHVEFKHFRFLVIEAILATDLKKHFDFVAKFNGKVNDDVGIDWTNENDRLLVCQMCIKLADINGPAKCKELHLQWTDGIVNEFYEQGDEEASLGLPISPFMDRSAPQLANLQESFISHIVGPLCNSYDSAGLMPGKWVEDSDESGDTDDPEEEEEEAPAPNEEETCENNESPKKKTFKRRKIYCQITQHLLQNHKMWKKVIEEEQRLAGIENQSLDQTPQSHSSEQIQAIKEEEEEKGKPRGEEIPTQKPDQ

A549 = assay: Cytotoxicity against human A549 cells assessed as cell growth inhibition upto 10 uM measured after 3 days by […] reagent based assay; details: time 72.0 hrs
[2] = Microsomal stability in mouse liver microsomes assessed as parent compound remaining at 1 uM measured after 1 hr in presence of NADPH by UHPLC-MS analysis; format: ADME, Microsome; details: read-out: Stability
Summary of the method: (§1)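 Test compound incubated with human or mouse liver microsomes. Percent remaining at 1 h reported as the average of three values.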

[3] = Plasma protein binding in human incubated for 5 hrs by UPLC-MS method; format: ADME, cell-free; details: read-out: PPB (converted)
Summary of the method: (§2)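 Plasma protein binding, human and mouse, reported as % bound, average of three values.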

[4] = Plasma protein binding in mouse incubated for 5 hrs by UPLC-MS method; format: ADME, cell-free; details: read-out: PPB (converted); summary of the method: as §2
[5] = Stability in human plasma assessed as parent compound remaining after 5 hrs; format: ADME, cell-free; details: read-out: Stability
Summary of the method: (§3)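 Human or mouse plasma incubation. Percent parent remaining at 5 h, average of three values.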

[6] = Microsomal stability in human liver microsomes assessed as parent compound remaining measured after 1 hr in presence of NADPH by UHPLC-MS analysis; format: ADME, Microsome; details: read-out: Stability; summary of the method: as §1
[7] = Stability in mouse plasma assessed as parent compound remaining after 5 hrs; format: ADME, cell-free; details: read-out: Stability; summary of the method: as §3
HCT-116 = assay: Cytotoxicity against human HCT-116 cells assessed as cell growth inhibition upto 10 uM measured after 48 hrs by […] reagent based assay; format: functional
Summary of the method: (§4)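 Counterscreen viability assay in HCT116 colorectal cancer cells and IMR90 normal lung fibroblasts, run alongside DNMDP-sensitive lines.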

[8] = biological target: cGMP-inhibited 3',5'-cyclic phosphodiesterase 3B (Homo sapiens, UniProt Q13370); assay: Inhibition of human recombinant PDE3B
[9] = biological target: Ribonuclease SLFN12 (Homo sapiens) (UniProt Q8IYM2); assay: Stabilization of PDE3A/V5-epitope tagged SLFN12 interaction in human HeLa cells at 10 uM incubated for 8 hrs by immunoblotting analysis; format: cell-based
Chain of Ribonuclease SLFN12 (Homo sapiens) (Q8IYM2 whole entry): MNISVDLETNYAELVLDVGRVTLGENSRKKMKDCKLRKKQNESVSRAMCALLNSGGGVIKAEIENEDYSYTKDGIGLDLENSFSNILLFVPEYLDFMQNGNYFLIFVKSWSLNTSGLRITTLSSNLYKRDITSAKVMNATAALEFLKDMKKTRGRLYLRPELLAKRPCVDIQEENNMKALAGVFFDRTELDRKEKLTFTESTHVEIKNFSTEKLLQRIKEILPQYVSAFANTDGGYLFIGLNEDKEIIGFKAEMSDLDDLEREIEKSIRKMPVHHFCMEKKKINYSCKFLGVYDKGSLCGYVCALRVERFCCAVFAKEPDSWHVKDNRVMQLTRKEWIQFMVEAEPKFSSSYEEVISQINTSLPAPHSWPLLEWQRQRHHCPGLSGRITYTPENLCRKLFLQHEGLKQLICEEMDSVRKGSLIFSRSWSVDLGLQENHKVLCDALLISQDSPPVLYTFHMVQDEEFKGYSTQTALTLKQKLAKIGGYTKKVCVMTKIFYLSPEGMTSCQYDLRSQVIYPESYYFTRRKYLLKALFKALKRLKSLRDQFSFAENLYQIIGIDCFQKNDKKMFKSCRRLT
Summary of the method: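 HeLa cells transfected with a plasmid expressing V5-tagged SLFN12, then exposed to 10 µM compound for 8 h. Lysates immunoprecipitated with anti-PDE3A antibody for endogenous PDE3A. Co-precipitated SLFN12-V5 detected by immunoblot with anti-V5 antibody.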

SK-MEL3 [10] = assay: Cytotoxicity against human SK-MEL3 cells assessed as cell growth inhibition upto 10 uM measured after 48 hrs by […] reagent based assay; format: functional; details: SK-MEL3, 48 h
IMR-90 = assay: Cytotoxicity against human IMR-90 cells assessed as cell growth inhibition upto 10 uM measured after 48 hrs by […] reagent based assay; format: functional; summary of the method: as §4
[11] = biological target: 3',5'-cyclic-AMP phosphodiesterase 7B (Homo sapiens) (UniProt Q9NP56); assay: Inhibition of PDE7B (unknown origin) by 3H-cAMP scintillation proximity assay
SK-MEL3 [12] = assay: Antitumor activity against human SK-MEL3 cells xenografted in NMRI nude mouse assessed as tumor growth inhibition at 10 mg/kg, po administered twice daily for 44 days; format: functional, organism-based; details: time 44.0 day
Summary of the method: (§5)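 SK-MEL-3 melanoma cells inoculated subcutaneously into female NMRI nude mice. Oral dosing at 10 or 20 mg/kg twice daily, or 50 mg/kg once daily, with vehicle controls. Tumor area and tumor weight expressed relative to vehicle as T/C_rel.area and T/C_weight.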

Cytochrome P450 1A2 = Cytochrome P450 1A2 (Homo sapiens, UniProt P05177); assay: Inhibition of CYP1A2 (unknown origin); format: ADME
Summary of the method: (§6)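 CYP450 inhibition panel covering CYP1A2, 2C8, 2C9, 2D6 and 3A4, with compound tested at high concentrations.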

[13] = biological target: High affinity cAMP-specific and IBMX-insensitive 3',5'-cyclic phosphodiesterase 8A (Homo sapiens) (UniProt O60658); assay: Inhibition of PDE8A (unknown origin) by 3H-cAMP scintillation proximity assay
[14] = Permeability across basolateral to apical side in human Caco-2 cells; format: ADME, cell-based; details: read-out: permeability
Summary of the method: (§7)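 Caco2 monolayer permeability measured in the apical-to-basolateral and basolateral-to-apical directions, in nm/s. Efflux ratio calculated as B-A over A-B.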

[15] = Permeability across apical to basolateral side in human Caco-2 cells; format: ADME, cell-based; details: read-out: permeability; summary of the method: as §7
SK-MEL3 [16] = assay: Antitumor activity against human SK-MEL3 cells xenografted in NMRI nude mouse assessed as tumor growth inhibition at 50 mg/kg, po administered once daily for 44 days; format: functional, organism-based; details: time 44.0 day; summary of the method: as §5
[17] = biological target: 3',5'-cyclic-AMP phosphodiesterase 4B (Homo sapiens) (UniProt Q07343); assay: Inhibition of PDE4B (unknown origin) by 3H-cAMP scintillation proximity assay
[18] = Selectivity ratio, ratio of IC50 for human PDE3B to EC50 for cytotoxicity against human HeLa cells
Cytochrome P450 2D6 = Cytochrome P450 2D6 (Homo sapiens, UniProt P10635); assay: Inhibition of CYP2D6 (unknown origin); format: ADME; summary of the method: as §6
Chain of Cytochrome P450 2D6 (P10635 whole entry): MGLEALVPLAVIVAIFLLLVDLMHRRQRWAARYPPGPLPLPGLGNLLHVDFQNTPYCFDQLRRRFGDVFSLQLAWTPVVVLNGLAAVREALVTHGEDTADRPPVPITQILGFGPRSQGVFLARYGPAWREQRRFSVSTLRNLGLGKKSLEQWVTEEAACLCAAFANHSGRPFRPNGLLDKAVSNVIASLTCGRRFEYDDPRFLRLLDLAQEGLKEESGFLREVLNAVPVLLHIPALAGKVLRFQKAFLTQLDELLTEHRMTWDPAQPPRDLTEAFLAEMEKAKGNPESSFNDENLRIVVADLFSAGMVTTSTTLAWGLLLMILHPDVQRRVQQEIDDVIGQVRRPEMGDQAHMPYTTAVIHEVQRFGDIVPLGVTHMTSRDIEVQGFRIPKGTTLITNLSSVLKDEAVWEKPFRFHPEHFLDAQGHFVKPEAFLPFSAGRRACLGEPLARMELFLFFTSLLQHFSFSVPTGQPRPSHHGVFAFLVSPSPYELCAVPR

[19] = Efflux ratio of permeability in human Caco-2 cells; format: ADME, cell-based; summary of the method: as §7
Cytochrome P450 2C9 = Cytochrome P450 2C9 (Homo sapiens, UniProt P11712); assay: Inhibition of CYP2C9 (unknown origin); format: ADME; summary of the method: as §6
Chain of Cytochrome P450 2C9 (P11712 whole entry): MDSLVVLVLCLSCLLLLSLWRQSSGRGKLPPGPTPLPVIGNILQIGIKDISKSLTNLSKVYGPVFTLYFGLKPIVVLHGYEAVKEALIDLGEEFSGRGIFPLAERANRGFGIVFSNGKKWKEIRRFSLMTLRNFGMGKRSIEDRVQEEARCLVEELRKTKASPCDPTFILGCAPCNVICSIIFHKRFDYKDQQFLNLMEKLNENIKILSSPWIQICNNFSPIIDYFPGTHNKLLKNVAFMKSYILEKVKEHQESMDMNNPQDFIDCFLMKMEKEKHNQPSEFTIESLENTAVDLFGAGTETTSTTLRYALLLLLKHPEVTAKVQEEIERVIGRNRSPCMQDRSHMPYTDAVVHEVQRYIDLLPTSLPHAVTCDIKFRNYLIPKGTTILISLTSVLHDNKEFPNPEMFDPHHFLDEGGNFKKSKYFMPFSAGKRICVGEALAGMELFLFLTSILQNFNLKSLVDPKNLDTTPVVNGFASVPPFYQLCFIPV

[20] = Selectivity ratio, ratio of IC50 for human PDE3A to EC50 for cytotoxicity against human HeLa cells
[21] = biological target: cGMP-specific 3',5'-cyclic phosphodiesterase (Homo sapiens) (UniProt O76074); assay: Inhibition of PDE5 (unknown origin) by 3H-cAMP scintillation proximity assay
[22] = biological target: Voltage-gated inwardly rectifying potassium channel KCNH2 (Homo sapiens, UniProt Q12809); assay: Binding affinity to hERG (unknown origin); format: toxicity
Chain of Voltage-gated inwardly rectifying potassium channel KCNH2 (Q12809 whole entry): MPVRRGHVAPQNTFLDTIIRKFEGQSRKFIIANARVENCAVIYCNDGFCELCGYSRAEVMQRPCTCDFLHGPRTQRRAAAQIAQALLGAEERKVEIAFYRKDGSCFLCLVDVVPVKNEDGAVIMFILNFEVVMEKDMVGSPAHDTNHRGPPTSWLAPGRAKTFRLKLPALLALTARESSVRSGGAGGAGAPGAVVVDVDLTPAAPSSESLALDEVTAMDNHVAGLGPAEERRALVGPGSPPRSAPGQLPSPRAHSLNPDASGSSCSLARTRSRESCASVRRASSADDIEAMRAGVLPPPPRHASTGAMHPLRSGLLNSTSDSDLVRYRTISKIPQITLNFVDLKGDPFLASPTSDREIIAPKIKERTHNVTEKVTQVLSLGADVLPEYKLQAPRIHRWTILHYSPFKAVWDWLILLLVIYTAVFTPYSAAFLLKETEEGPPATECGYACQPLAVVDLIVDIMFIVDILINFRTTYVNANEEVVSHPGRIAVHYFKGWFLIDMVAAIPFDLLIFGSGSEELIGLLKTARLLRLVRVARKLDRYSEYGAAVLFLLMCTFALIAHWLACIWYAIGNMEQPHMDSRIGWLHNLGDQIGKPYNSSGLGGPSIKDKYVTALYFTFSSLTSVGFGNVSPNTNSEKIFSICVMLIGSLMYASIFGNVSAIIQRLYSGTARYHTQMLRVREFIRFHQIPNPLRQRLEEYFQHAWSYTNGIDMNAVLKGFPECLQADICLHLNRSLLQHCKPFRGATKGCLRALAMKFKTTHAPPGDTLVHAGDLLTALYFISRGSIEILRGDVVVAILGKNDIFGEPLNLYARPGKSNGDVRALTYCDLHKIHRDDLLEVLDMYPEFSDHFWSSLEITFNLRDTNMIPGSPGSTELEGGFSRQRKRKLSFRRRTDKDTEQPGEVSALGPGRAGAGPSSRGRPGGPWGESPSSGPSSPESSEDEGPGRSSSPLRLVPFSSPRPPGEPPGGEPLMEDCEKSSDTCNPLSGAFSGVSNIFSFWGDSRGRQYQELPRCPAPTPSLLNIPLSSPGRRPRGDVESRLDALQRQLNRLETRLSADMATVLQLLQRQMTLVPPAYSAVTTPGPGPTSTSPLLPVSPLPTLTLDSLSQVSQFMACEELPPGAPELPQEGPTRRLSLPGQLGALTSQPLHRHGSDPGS

[23] = Toxicity in NMRI nude mouse assessed as tolerance at 20 mg/kg, po administered twice daily for 44 days; format: organism-based; details: in vivo, 1056 h, time 44 day
Summary of the method: (§8)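 Female NMRI nude mice carrying subcutaneous SK-MEL-3 xenografts, given the compound orally at 10 or 20 mg/kg twice daily, or 50 mg/kg once daily. Tolerance judged by body weight loss (>10% critical) and toxicities.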

SK-MEL3 [24] = assay: Antitumor activity against human SK-MEL3 cells xenografted in NMRI nude mouse assessed as tumor growth inhibition at 20 mg/kg, po administered twice daily for 44 days; format: functional, organism-based; details: time 44.0 day; summary of the method: as §5
[25] = biological target: High affinity cGMP-specific 3',5'-cyclic phosphodiesterase 9A (Homo sapiens) (UniProt O76083); assay: Inhibition of PDE9A (unknown origin) by 3H-cAMP scintillation proximity assay
Chain of High affinity cGMP-specific 3',5'-cyclic phosphodiesterase 9A (Homo sapiens) (O76083 whole entry): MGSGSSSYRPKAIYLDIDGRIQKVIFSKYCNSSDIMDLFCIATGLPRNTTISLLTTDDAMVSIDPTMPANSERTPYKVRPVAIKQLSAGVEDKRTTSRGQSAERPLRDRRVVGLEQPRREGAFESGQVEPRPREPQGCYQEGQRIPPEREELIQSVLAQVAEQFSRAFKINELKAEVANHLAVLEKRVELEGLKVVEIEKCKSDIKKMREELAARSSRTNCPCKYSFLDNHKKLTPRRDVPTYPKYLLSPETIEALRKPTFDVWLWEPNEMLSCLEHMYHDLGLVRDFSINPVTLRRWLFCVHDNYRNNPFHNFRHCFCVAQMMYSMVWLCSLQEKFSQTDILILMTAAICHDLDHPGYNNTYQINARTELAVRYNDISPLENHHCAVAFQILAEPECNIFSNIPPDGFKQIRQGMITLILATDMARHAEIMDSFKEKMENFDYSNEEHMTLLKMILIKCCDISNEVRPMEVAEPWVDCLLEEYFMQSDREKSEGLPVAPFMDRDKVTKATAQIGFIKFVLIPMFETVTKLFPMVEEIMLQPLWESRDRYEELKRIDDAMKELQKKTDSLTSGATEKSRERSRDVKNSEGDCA

HeLa = assay: Cytotoxicity against human HeLa cells assessed as cell growth inhibition measured after 48 hrs by […] reagent based assay; format: functional
[26] = Toxicity in NMRI nude mouse assessed as tolerance at 10 mg/kg, po administered twice daily for 44 days; format: organism-based; details: in vivo, 1056 h, time 44 day; summary of the method: as §8
Homo sapiens = species on record: Homo sapiens; assay: Inhibition of PDE1 (unknown origin) by 3H-cAMP scintillation proximity assay
[27] = Solubility of the compound; format: physicochemical
Cytochrome P450 2C8 = Cytochrome P450 2C8 (Homo sapiens, UniProt P10632); assay: Inhibition of CYP2C8 (unknown origin); format: ADME; summary of the method: as §6
[28] = biological target: Phosphodiesterase 6 (Homo sapiens) (UniProt Q13956+P18545+P35913+O43924+P16499+P51160); assay: Inhibition of PDE6 (unknown origin) by 3H-cAMP scintillation proximity assay; format: protein assay
Cytochrome P450 3A4 = Cytochrome P450 3A4 (Homo sapiens, UniProt P08684); assay: Inhibition of CYP3A4 (unknown origin); format: ADME; summary of the method: as §6
Chain of Cytochrome P450 3A4 (P08684 whole entry): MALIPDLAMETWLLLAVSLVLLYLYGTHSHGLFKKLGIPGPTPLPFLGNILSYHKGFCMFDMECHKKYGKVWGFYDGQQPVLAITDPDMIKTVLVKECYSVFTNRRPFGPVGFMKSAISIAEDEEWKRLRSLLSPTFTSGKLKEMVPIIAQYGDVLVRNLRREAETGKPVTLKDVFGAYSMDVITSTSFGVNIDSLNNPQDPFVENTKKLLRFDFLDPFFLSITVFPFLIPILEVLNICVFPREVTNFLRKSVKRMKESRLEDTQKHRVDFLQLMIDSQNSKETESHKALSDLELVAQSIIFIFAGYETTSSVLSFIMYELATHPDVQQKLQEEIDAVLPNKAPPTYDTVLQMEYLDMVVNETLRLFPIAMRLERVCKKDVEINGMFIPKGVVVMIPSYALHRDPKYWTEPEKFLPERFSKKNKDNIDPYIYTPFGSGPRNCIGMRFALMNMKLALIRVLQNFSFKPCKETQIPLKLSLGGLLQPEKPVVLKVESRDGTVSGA

SK-MEL3 [29] = assay: Antitumor activity against human SK-MEL3 cells xenografted in NMRI nude mouse assessed as tumor weight by measuring tumor to control ratio at 50 mg/kg, po administered once daily for 44 days; format: functional; details: time 44 day; summary of the method: as §5
SK-MEL3 [30] = assay: Antitumor activity against human SK-MEL3 cells xenografted in NMRI nude mouse assessed as tumor growth inhibition by measuring tumor to control ratio at 50 mg/kg, po administered once daily for 44 days; format: functional; details: time 44 day; summary of the method: as §5
[31] = Toxicity in NMRI nude mouse assessed as tolerance at 50 mg/kg, po administered once daily for 44 days; format: organism-based; details: in vivo, 1056 h, time 44 day; summary of the method: as §8
[32] = biological target: cGMP-dependent 3',5'-cyclic phosphodiesterase (Homo sapiens) (UniProt O00408); assay: Inhibition of PDE2A (unknown origin) by 3H-cAMP scintillation proximity assay
[33] = Inhibition of PDE in human HeLa cells; format: cell-based

SMILES: CCN(CC)c1ccc(C2=NNC(=O)CC2C)cc1[N+](=O)[O-] (stereo unspecified)
- IC50 [1]: 25 nM
- Activity (A549): inactive
- remaining at 1 h, 1 µM [2]: 23%
- fraction unbound at 5 h [3]: 0.13
- fraction unbound at 5 h [4]: 0.08
- remaining at 5 h [5]: 85%
- remaining at 1 h [6]: 95%
- remaining at 5 h [7]: 87%
- Activity (HCT-116): inactive
- IC50 [8]: 100 nM
- Activity [9]: Active
- EC50 (SK-MEL3 [10]): 12 nM
- Activity (IMR-90): inactive

SMILES: C[C@@H]1CC(=O)NN=C1c1ccc(N2CCOCC2)c(F)c1
- inhibition [11]: inactive
- IC50 [1]: 10 nM
- TGI (SK-MEL3 [12]): Active
- inhibition (INH) (Cytochrome P450 1A2): Not Active
- inhibition [13]: inactive
- Activity (A549): inactive
- Papp B→A [14]: 19.8 ×10⁻⁶ cm/s
- Papp A→B [15]: 27.9 ×10⁻⁶ cm/s
- TGI (SK-MEL3 [16]): Active
- inhibition [17]: inactive
- Ratio IC50/EC50 [18]: 2.4
- inhibition (INH) (Cytochrome P450 2D6): Not Active
- efflux ratio [19]: 0.71
- inhibition (INH) (Cytochrome P450 2C9): Not Active
- Ratio IC50/EC50 [20]: 2.4
- inhibition [21]: inactive
- Activity [22]: Not Active
- Activity [23]: Non-Toxic
- TGI (SK-MEL3 [24]): Active
- Activity (HCT-116): inactive
- inhibition [25]: inactive
- EC50 (HeLa): 1.6 nM
- Activity [26]: Non-Toxic
- inhibition (Homo sapiens): inactive
- Activity [9]: Active
- solubility [27]: 1000 µM (≈ 291 µg/mL)
- EC50 (SK-MEL3 [10]): 1.3 nM
- inhibition (INH) (Cytochrome P450 2C8): Not Active
- inhibition [28]: inactive
- inhibition (INH) (Cytochrome P450 3A4): Not Active
- T/C (SK-MEL3 [29]): 0.16
- Activity (IMR-90): inactive
- T/C (SK-MEL3 [30]): 0.09
- Activity [31]: Non-Toxic
- inhibition [32]: inactive

SMILES: COc1cc2c(cc1OC)-c1c/c(=N\c3c(C)cc(C)cc3C)n(C)c(=O)n1CC2 [TREQUINSIN HYDROCHLORIDE]
- IC50 [33]: 0.25 nM
- Activity (HCT-116): inactive
- Activity (IMR-90): inactive
